The record followed here is ChEMBL document CHEMBL4837204, “Synthesis, biological, and photophysical studies of molecular rotor-based fluorescent inhibitors of the trypanosome alternative oxidase” (Eur J Med Chem, 2021).

Structures are written as SMILES.

The CC50 is the concentration that lowers cell viability or growth by half. As usually defined, the EC50 is the concentration giving half of the maximal effect. Broadly, the IC50 is the concentration needed to halve the response being measured.

A short description of data set [1]: Selectivity index, ratio of CC50 cytotoxicity against HEK293T cells to EC50 for antitrypanosomal activity against bloodstream form of wild type Trypanosoma brucei brucei S427 trypomastigotes. The conditions noted are these: human; read-out: Ratio CC50/EC50. Type of data set: toxicity, cell-based. Put shortly: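 SI = CC50 on HEK 293T divided by EC50 on WT s427. For HEK 293T, cells adhered 24 h, were exposed 30 h, then given resazurin for 24 h (ex 530/em 590). For trypanosomes, cells were exposed 48 h, then given resazurin for 24 h (ex 544/em 590). Both values came from dose-response fits.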

The nature of data set [2]: Resistance factor, ratio of EC50 for Antitrypanosomal activity against bloodstream form of Trypanosoma brucei brucei AQP1-3 KO trypomastigotes to EC50 for antitrypanosomal activity against bloodstream form of wild type Trypanosoma brucei brucei S427 trypomastigotes. Format: functional. A digest of the protocol: (§1)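 The assay used bloodstream forms in HMI-9 at 37 °C, 5% CO2, 2 × 10⁵ cells/mL, read at ex 544/em 590 nm. EC50 came from a variable-slope sigmoidal fit, at least 3 experiments.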

The nature of data set [3]: Resistance factor, ratio of EC50 for antitrypanosomal activity against drug resistant Trypanosoma brucei B48 to EC50 for antitrypanosomal activity against bloodstream form of wild type Trypanosoma brucei brucei S427 trypomastigotes. Format: functional. Put shortly:
as §1

Data set [4] can be described thus: Cytotoxicity against HEK293T cells assessed as reduction in cell viability […] by resazurin dye based fluorescence assay. The arrangement: species or system HEK-293T. Conditions: human. (Alamar Blue is a resazurin reagent that responds to reducing activity.)
Data set [5] has as its system Trypanosoma brucei brucei. Description: Antitrypanosomal activity against drug resistant Trypanosoma brucei B48 incubated for 48 hrs by resazurin dye based fluorescence assay. Format: functional, organism-based. The conditions noted are these: B48, 48 h. A digest of the protocol:
(§2)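 Bloodstream T. b. brucei in complete HMI-9 at 37 °C, 5% CO2, 2 × 10⁵ cells/mL, exposed to doubling dilutions of compound for 48 h. Resazurin was then added and cells were incubated a further 24 h. Fluorescence was read at ex 544/em 590 nm with a drug-free control and pentamidine as positive control. EC50 came from a variable-slope sigmoidal fit, at least 3 independent experiments.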

Data set [6] has as its system Trypanosoma brucei brucei. Description: Antitrypanosomal activity against bloodstream form of Trypanosoma brucei brucei AQP1-3 KO trypomastigotes incubated for 48 hrs by resazurin dye based fluorescence assay. Type of data set: functional, organism-based. A digest of the protocol:
as §2

The subject of data set [7] is Trypanosoma brucei brucei. Briefly: Antitrypanosomal activity against bloodstream form of wild type Trypanosoma brucei brucei S427 trypomastigotes incubated for 48 hrs by resazurin dye based fluorescence assay. Type of data set: functional, organism-based. The conditions noted are these: S427, 48 h. A digest of the protocol: as §2
For data set [8], the target named is Alternative oxidase, mitochondrial (Trypanosoma brucei brucei, UniProt Q26710). Description: Inhibition of recombinant Trypanosoma brucei brucei alternative oxidase using ubiquinol as substrate preincubated for 2 mins followed by substrate addition by UV-Vis spectrophotometry. Put shortly:
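Recombinant ΔMTS-TAO was preincubated for 2 min with varying inhibitor amounts at 25 °C in 50 mM Tris-HCl pH 7.4 with 0.05% octaethylene glycol monododecyl ether. The reaction was started with ubiquinol, and its oxidation was followed at 278 nm for 2 min. DMSO served as negative control and ascofuranone/SHAM as positive controls. IC50 came from residual activity versus inhibitor concentration.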

Data set [9] can be described thus: Drug localization in mitochondria of mouse MC3T3-E1 cells at 0.6 uM incubated for 30 mins by MTDR staining based single-photon excitation fluorescence analysis. Type of data set: ADME. Conditions: mc3t3-e1, 0.5 h; call rule not given here. Put shortly:
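MC3T3-E1 preosteoblasts were grown in αMEM with 10% FBS, glutamine and pen/strep, then seeded at 25,000 cells/well on glass-bottom slides. Cells were preincubated with compound for 30 min at 37 °C, then given MitoTracker Deep Red (16 nM final) for 30 min. Confocal imaging used alternating excitation: 561 nm with detection at 580–630 nm, and 640 nm with detection at 650–720 nm.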

Data set [10] in a line: Drug uptake in bloodstream form of Trypanosoma brucei brucei AQP1-3 KO trypomastigotes at 0.2 to 2 uM measured after 1 hr by fluorimeter. Format: ADME. The conditions noted are these: dose 0.2-2 µM. Put shortly:
(§3)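 Mid-log bloodstream 427WT or aqp1-3 null cells were washed and resuspended at 10⁸ cells/mL in assay buffer. Fluorescence was read continuously at 37 °C, 5% CO2 (ex 544/em 620). After a background period, compound was added at the stated final concentration. Each trace averages 3 replicate wells on one plate.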

Data set [11] is described as follows: Drug uptake in bloodstream form of wild type Trypanosoma brucei brucei S427 trypomastigotes assessed as increase in fluorescent signal at 0.2 uM measured by fluorimeter. Type of data set: ADME. A digest of the protocol:
as §3

Data set [12] is described as follows: Drug localization in mitochondria of mouse MC3T3-E1 cells incubated for 30 mins by […] based two-photon excitation microscopy analysis. Format: ADME. Conditions: mc3t3-e1, 0.5 h.
Data set [13] can be described thus: Drug localization in rat liver mitochondria. Type of data set: ADME. A digest of the protocol: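 Rat liver was homogenised in 20 mM HEPES/250 mM sucrose, pH 7.4. After 800×g spins, mitochondria were enriched at 9000×g. Probe at 3 × 10⁻⁷ M was incubated with the mitochondrial suspension for 20 min at room temperature, then spun at 10,000×g for 10 min. Supernatant emission (ex 470 and 540 nm) was compared with probe in buffer alone to estimate the fraction partitioned into mitochondria.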

Data set [14] can be described thus: Drug localization in mitochondria of Trypanosoma brucei brucei at 40 uM incubated for 60 mins by MTG dye based confocal microscopy analysis. Format: ADME. The conditions noted are these: 1 h. A digest of the protocol: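 Bloodstream T. b. brucei at 2 × 10⁶ cells/mL were given compound in complete HMI-9 for 1 h at 37 °C, 5% CO2. MitoTracker Green (100 nM final) was added for 10 min. Cells were then pelleted, PBS-washed and stained with Hoechst 33342 for 10 min in the dark. They were immobilised in PBS-primed CyGEL and imaged for overlap with MTG.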

Sequence of Alternative oxidase, mitochondrial (Q26710 whole entry): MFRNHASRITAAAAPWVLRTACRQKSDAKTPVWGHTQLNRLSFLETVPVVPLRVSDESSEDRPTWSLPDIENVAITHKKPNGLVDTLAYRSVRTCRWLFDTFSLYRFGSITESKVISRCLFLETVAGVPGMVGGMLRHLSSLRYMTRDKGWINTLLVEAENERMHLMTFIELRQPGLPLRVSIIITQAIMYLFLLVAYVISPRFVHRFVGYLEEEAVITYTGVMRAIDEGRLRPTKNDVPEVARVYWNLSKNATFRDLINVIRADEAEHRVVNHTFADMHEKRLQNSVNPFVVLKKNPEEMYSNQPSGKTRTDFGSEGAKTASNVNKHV

Consider `Cc1c(Cl)c(O)cc(O)c1C(=O)OCCCCCCCCCCCCCCBr`, for which the selectivity ratio in data set [1] stood at 8.2. Further, the Ratio EC50 in data set [2] worked out at 1.91; in [3], 1.48. For the same molecule, the CC50 in data set [4] worked out at 55.9 µM. The EC50 in [5] turned out to be 10.1 µM; in [6], 13.1 µM; in data set [7], 6.84 µM. Also, the IC50 in data set [8] came out at 0.75 µM.

Regarding `Cc1cc(O)cc(OCCCCCCCCCCCCCC[n+]2ccc(/C=C/c3cc4c5c(c3O)CCCN5CCC4)cc2)c1.[Br-]`, the selectivity ratio in [1] is 44.1. Moreover, the Ratio EC50 worked out at 0.85 in data set [2] and 1.25 in data set [3]. For the same molecule, the CC50 in data set [4] was found to be 22.2 µM. The EC50 in [5] is 0.63 µM; in [6], 0.43 µM; in data set [7], 0.5 µM. For the same molecule, the half-inhibitory concentration (IC50) in data set [8] came to 0.145 µM. Moreover, the Drug uptake result in data set [9] is “Active”.

Take `Cc1cc[n+](CCCCCCCCCCCCCCOC(=O)c2c(C)c(Cl)c(O)c(Cl)c2O)cc1`: the selectivity ratio in data set [1] was found to be 1.7. In addition, the Ratio EC50 in data set [3] came to 1.03. For the same molecule, the CC50 in [4] is 4.4 µM. Besides, the EC50 in data set [5] came to 2.64 µM; in data set [7], 2.55 µM. In addition, the IC50 in data set [8] is 0.91 µM.

As for `Oc1c(/C=C/c2cc[n+](CCCCCCCCCCCCCCBr)cc2)cc2c3c1CCCN3CCC2.[Br-]`, the selectivity ratio in [1] stood at 62.6. Moreover, the results for the Ratio EC50 in [2] and in data set [3] were 0.79 and 1.16, respectively. The Drug uptake entry in data set [10] and in data set [11] was “Not Active” each time. Further, the CC50 in data set [4] was determined as 26.7 µM. Further, the results for the EC50 in data set [5], in data set [6] and in [7] were 0.49 µM, 0.34 µM and 0.43 µM, respectively. Besides, in [8], the IC50 is over 5 µM.

Regarding `N=C(N)c1ccc(OCCCCCOc2ccc(C(=N)N)cc2)cc1` [PENTAMIDINE], the Ratio EC50 in data set [2] came to 6.9; in data set [3] it was 102. The results for the EC50 in data set [5], in [6] and in data set [7] were 0.5 µM, 0.034 µM and 0.0049 µM, respectively.

As to `Cc1cc[n+](CCCCCCCCCCCCCCOC(=O)c2c(O)cc(O)c(Cl)c2C)cc1`, the selectivity ratio in data set [1] came out at 182. Further, the Ratio EC50 in [2] stood at 0.8; in [3] it was 1.53. Moreover, in data set [4], the CC50 was 43.7 µM. The EC50 in [5] was determined as 0.22 µM; in data set [6] it was 0.19 µM; in [7], 0.24 µM. In addition, the IC50 in [8] was 0.72 µM.

As for `Cc1cc[n+](CCCCCCCCCCCCCCOC(=O)c2c(C)cc(O)cc2O)cc1`, the selectivity ratio in data set [1] is 13.8. In addition, the Ratio EC50 in [3] was determined as 1.04. In [4], the CC50 was found to be 0.76 µM. Besides, the EC50 in [5] was determined as 0.06 µM; in data set [7] it was 0.055 µM. In addition, the IC50 in data set [8] is over 5 µM.

On to `COC(=O)c1c(C)cc(OCCCCCCCCCCCCCC[n+]2ccc(/C=C/c3cc4c5c(c3O)CCCN5CCC4)cc2)cc1O`, for which the selectivity ratio in [1] was determined as 43.6. Also, the results for the Ratio EC50 in data set [2] and in data set [3] were 0.81 and 1.1, respectively. Further, in [4], the CC50 turned out to be 23.6 µM. The figures for the EC50 in [5], in data set [6] and in data set [7] were 0.59 µM, 0.44 µM and 0.54 µM, respectively. For the same molecule, in [8], the IC50 amounted to 0.042 µM.

For `Cc1cc(O)cc(O)c1C(=O)OCCCCCCCCCCCCCC[n+]1ccc(/C=C/c2cc3c4c(c2O)CCCN4CCC3)cc1.[Br-]`, in [1], the selectivity ratio was over 100. The results for the Ratio EC50 in data set [2] and in data set [3] were 1.03 and 1.17, respectively. The Drug uptake entry in data set [12] is “Active”; in data set [13] it was 66%; in data set [14], “Active”; in [9], “Active”. Moreover, the CC50 in [4] is over 100 µM. Further, the concentration for a half-maximal effect (EC50) in data set [5] is 1.19 µM; in data set [6], 1.05 µM; in data set [7] it was 1.01 µM. In data set [8], the IC50 is 0.36 µM.

`Cc1cc[n+](CCCCCCCCCCCCCCOc2cc(C)c(C(=O)O)c(O)c2)cc1`: the selectivity ratio in data set [1] was over 10. Besides, in data set [2], the Ratio EC50 was 0.84. The CC50 in data set [4] is over 20 µM. Besides, the EC50 in data set [6] stood at 16.6 µM. Further, the IC50 in data set [8] came out at 1.8 µM.
